Reference: ChEMBL document CHEMBL1133607, “Nonpeptide analogues of dynorphin A(1-8): design, synthesis, and pharmacological evaluation of kappa-selective agonists” (J Med Chem, 2000)
Residues, ends and D or L forms follow the SMILES beside them. *: point of attachment. X1 = CC1C2Cc3ccc(O)cc3[C@]1(C)CCN2CC1C[C@]1(C(=O)*)c1ccccc1

Experiments:
[1] = biological target: Kappa-type opioid receptor (Cavia porcellus, UniProt P41144); assay: Displacement of [3H]-U-69,593 from Opioid receptor kappa 1 in guinea pig cerebellar.
Kappa-type opioid receptor, sequence (P41144 whole entry): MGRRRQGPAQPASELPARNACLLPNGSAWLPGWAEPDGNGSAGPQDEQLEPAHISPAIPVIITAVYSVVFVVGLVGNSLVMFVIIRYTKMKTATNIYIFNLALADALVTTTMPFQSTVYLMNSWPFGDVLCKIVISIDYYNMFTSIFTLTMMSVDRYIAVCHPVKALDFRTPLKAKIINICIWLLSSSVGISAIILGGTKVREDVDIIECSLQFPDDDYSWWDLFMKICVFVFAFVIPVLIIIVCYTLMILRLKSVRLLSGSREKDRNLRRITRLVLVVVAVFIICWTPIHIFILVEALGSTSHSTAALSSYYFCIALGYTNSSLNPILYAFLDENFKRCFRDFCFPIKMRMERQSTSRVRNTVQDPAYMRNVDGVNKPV

Mu-type opioid receptor = Mu-type opioid receptor (Rattus norvegicus, UniProt P33535); assay: Displacement of [3H]diprenorphine from opioid receptor mu 1 on crude membrane fractions obtained from whole rat brain (minus cerebellum); assay type: tissue-based
Mu-type opioid receptor, sequence (P33535 whole entry): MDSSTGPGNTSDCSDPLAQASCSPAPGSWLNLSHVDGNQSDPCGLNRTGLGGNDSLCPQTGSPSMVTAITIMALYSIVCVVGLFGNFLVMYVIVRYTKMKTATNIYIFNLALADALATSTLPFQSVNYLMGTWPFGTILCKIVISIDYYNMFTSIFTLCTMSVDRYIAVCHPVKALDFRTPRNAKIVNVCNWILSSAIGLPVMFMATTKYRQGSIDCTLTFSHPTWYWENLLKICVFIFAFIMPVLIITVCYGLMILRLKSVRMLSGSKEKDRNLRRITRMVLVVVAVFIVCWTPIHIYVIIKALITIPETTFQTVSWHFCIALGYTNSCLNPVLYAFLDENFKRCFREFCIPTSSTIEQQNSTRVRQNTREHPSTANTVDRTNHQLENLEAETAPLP
How it was run: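 Rat whole-brain (minus cerebellum) crude membranes, 1 mg protein/tube, in 50 mM Tris-HCl pH 7.4 with aprotinin, leupeptin and bacitracin. […] U50,488 and DADLE (300 nM each) saturate κ and δ sites; 1 µM DAMGO defines nonspecific binding. Compounds tested at 10^-11 to 10^-5 M. Ki values are the mean of three experiments in duplicate.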

[2] = biological target: Delta-type opioid receptor (Rattus norvegicus, UniProt P33533); assay: Displacement of [3H]diprenorphine opioid receptor delta 1 on crude membrane fractions obtained from the whole rat brain (minus cerebellum); assay type: tissue-based
Delta-type opioid receptor, sequence (P33533 whole entry): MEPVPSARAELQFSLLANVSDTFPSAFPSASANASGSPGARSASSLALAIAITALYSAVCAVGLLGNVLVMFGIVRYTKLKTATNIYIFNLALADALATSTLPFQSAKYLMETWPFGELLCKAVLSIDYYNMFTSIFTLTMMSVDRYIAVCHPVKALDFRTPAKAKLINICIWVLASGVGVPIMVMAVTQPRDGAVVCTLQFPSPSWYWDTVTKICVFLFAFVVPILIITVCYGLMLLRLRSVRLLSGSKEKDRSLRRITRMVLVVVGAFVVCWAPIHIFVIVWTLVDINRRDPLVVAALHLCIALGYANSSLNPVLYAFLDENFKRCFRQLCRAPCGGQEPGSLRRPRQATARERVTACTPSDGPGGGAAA
How it was run: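 Rat whole-brain (minus cerebellum) crude membranes, 1 mg protein/tube, in 50 mM Tris-HCl pH 7.4 with aprotinin, leupeptin and bacitracin. […] U50,488 and DAMGO (300 nM each) saturate κ and µ sites; 1 µM DPDPE defines nonspecific binding. Compounds tested at 10^-11 to 10^-5 M. Ki values are the mean of three experiments in duplicate.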

Cavia porcellus = organism: Cavia porcellus; assay: Ratio of affinity towards delta to kappa opioid receptor
[3] = biological target: Opioid receptors; mu & kappa (UniProt P41145+P35372); assay: Ratio of affinity towards mu and kappa opioid receptors; assay type: protein assay
Opioid receptors; mu & kappa, sequence (P35372 whole entry, looked up): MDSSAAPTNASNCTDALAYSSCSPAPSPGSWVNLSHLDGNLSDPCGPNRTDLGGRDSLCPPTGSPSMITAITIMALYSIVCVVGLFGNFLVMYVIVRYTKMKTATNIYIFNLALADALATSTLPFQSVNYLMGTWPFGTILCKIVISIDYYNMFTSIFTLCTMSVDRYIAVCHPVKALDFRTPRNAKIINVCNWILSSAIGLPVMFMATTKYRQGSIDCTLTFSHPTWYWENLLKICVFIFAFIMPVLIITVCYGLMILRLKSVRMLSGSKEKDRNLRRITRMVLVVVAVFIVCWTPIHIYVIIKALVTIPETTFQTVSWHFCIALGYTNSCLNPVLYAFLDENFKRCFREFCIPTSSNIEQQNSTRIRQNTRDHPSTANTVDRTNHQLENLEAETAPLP
Opioid receptors; mu & kappa, sequence (P41145 whole entry, looked up): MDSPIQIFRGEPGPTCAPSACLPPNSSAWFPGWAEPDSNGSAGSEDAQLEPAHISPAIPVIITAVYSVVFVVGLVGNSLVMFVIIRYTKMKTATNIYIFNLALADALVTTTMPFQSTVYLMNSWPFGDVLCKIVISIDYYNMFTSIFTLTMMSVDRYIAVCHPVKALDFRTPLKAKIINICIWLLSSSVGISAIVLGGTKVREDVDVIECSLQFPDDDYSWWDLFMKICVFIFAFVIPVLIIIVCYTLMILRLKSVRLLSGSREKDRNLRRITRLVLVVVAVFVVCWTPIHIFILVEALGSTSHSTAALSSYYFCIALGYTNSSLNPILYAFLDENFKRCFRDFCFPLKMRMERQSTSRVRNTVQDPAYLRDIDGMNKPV

Row | Structure (SMILES) | Ki [1] | Ki (Mu-type opioid receptor) | Ki [2] | Selectivity ratio (Cavia porcellus) | Selectivity ratio [3]
1 | CCCCC(=N)NCCCCCNC(=O)C(CC(C)C)NC(=O)[C@]1(c2ccccc2)CC1CN1CC[C@@]2(C)c3cc(O)ccc3CC1C2C (stereo not given in full) | 98.1 nM | 2.38 µM | 3.59 µM | 36.6 | 24.3
2 | CC(C)CC(NC(=O)CNC(=O)[C@]1(c2ccccc2)CC1CN1CC[C@@]2(C)c3cc(O)ccc3CC1C2C)C(=O)NCCCCCCNC(=N)N (stereo not given in full) | 35.5 nM | 3.35 µM | 2.99 µM | – | –
3 | CCCC(=N)NCCCCNC(=O)C(CC(C)C)NC(=O)CNC(=O)[C@]1(c2ccccc2)CC1CN1CC[C@@]2(C)c3cc(O)ccc3CC1C2C (stereo not given in full) | 67.8 nM | 6.78 µM | 7.28 µM | 107 | 100
4 | CC(C)CC(NC(=O)CNC(=O)[C@]1(c2ccccc2)CC1CN1CC[C@@]2(C)c3cc(O)ccc3CC1C2C)C(=O)NCCCCCN=C(N)N (stereo not given in full) | – | – | – | 73.1 | 81.1
5 | CC(C)CC(NC(=O)CNC(=O)[C@]1(c2ccccc2)CC1CN1CC[C@@]2(C)c3cc(O)ccc3CC1C2C)C(=O)NCCCN (stereo not given in full) | 282 nM | 16.1 µM | 10.6 µM | 37.6 | 57
6 | CC(C)CC(NC(=O)CNC(=O)[C@]1(c2ccccc2)CC1CN1CC[C@@]2(C)c3cc(O)ccc3CC1C2C)C(=O)NCCCCCNC(=N)N (stereo not given in full) | 47.5 nM | 3.85 µM | 3.48 µM | – | –
7 | CC(C)CC(NC(=O)[C@]1(c2ccccc2)CC1CN1CC[C@@]2(C)c3cc(O)ccc3CC1C2C)C(=O)NCCCN (stereo not given in full) | 367 nM | 4.22 µM | – | – | 11.5
8 | CCCCC(=N)NCCCCCCNC(=O)C(CC(C)C)NC(=O)[C@]1(c2ccccc2)CC1CN1CC[C@@]2(C)c3cc(O)ccc3CC1C2C (stereo not given in full) | 81 nM | 2.26 µM | 3.26 µM | 40.2 | 27.9
9 | CCCC(=N)NCCCNC(=O)C(CC(C)C)NC(=O)CNC(=O)[C@]1(c2ccccc2)CC1CN1CC[C@@]2(C)c3cc(O)ccc3CC1C2C (stereo not given in full) | 80.8 nM | 10.7 µM | 9.54 µM | 118 | 133
10 | CCC(=N)NCCCCCNC(=O)C(CC(C)C)NC(=O)CNC(=O)[C@]1(c2ccccc2)CC1CN1CC[C@@]2(C)c3cc(O)ccc3CC1C2C (stereo not given in full) | 68.4 nM | 4.82 µM | 5.58 µM | 81.6 | 70.5
11 | CCCC(=N)NCCCCCNC(=O)C(CC(C)C)NC(=O)[C@]1(c2ccccc2)CC1CN1CC[C@@]2(C)c3cc(O)ccc3CC1C2C (stereo not given in full) | 156 nM | 2 µM | – | – | 12.8
12 | CC(C)CC(NC(=O)CNC(=O)[C@]1(c2ccccc2)CC1CN1CC[C@@]2(C)c3cc(O)ccc3CC1C2C)C(=O)NCCCN=C(N)N (stereo not given in full) | – | – | – | 51.4 | 128
13 | CCC(=N)NCCCCNC(=O)C(CC(C)C)NC(=O)[C@]1(c2ccccc2)CC1CN1CC[C@@]2(C)c3cc(O)ccc3CC1C2C (stereo not given in full) | 192 nM | 2.2 µM | – | – | 11.5
14 | CC(C)CC(NC(=O)CNC(=O)[C@]1(c2ccccc2)CC1CN1CC[C@@]2(C)c3cc(O)ccc3CC1C2C)C(=O)NCCCCCCN (stereo not given in full) | 79.6 nM | 8.07 µM | 6.05 µM | 76 | 101
15 | CC(C)CC(NC(=O)[C@]1(c2ccccc2)CC1CN1CC[C@@]2(C)c3cc(O)ccc3CC1C2C)C(=O)NCCCN=C(N)N (stereo not given in full) | 280 nM | 2.43 µM | – | – | 8.7
16 | CC[C@H](C)[C@H](NC(=O)[C@H](CCCNC(=N)N)NC(=O)[C@H](CCCNC(=N)N)NC(=O)CNC(=O)[C@]1(c2ccccc2)CC1CN1CC[C@@]2(C)c3cc(O)ccc3CC1C2C)C(=O)OC (stereo not given in full) (X1-GRRI-OMe) | 54.3 nM | 2.3 µM | > 25 µM | – | –
17 | CCC(=N)NCCCCCCNC(=O)C(CC(C)C)NC(=O)[C@]1(c2ccccc2)CC1CN1CC[C@@]2(C)c3cc(O)ccc3CC1C2C (stereo not given in full) | 116 nM | 2.94 µM | 3.55 µM | 30.5 | 25.3
18 | CC(C)CC(NC(=O)CNC(=O)[C@]1(c2ccccc2)CC1CN1CC[C@@]2(C)c3cc(O)ccc3CC1C2C)C(=O)NCCCCN=C(N)N (stereo not given in full) | 67.2 nM | 6.16 µM | 3.5 µM | 52.1 | 91.7

Row | Structure (SMILES) | Ki [1] | Ki (Mu-type opioid receptor) | Ki [2] | Selectivity ratio (Cavia porcellus) | Selectivity ratio [3]
19 | CC[C@H](C)[C@H](NC(=O)[C@H](CCCN=C(N)N)NC(=O)[C@H](CCCN=C(N)N)NC(=O)[C@]1(c2ccccc2)C[C@@H]1CN1CC[C@@]2(C)c3cc(O)ccc3CC1C2C)C(=O)OC (stereo not given in full) | 78.4 nM | 4.6 µM | > 25 µM | – | 58.7
20 | CCCC(=N)NCCCCCCNC(=O)C(CC(C)C)NC(=O)CNC(=O)[C@]1(c2ccccc2)CC1CN1CC[C@@]2(C)c3cc(O)ccc3CC1C2C (stereo not given in full) | 15.4 nM | 2.27 µM | 2.43 µM | 158 | 125
21 | CCC(=N)NCCCCCNC(=O)C(CC(C)C)NC(=O)[C@]1(c2ccccc2)CC1CN1CC[C@@]2(C)c3cc(O)ccc3CC1C2C (stereo not given in full) | 149 nM | 2.21 µM | – | – | 14.8
22 | CCCC(=N)NCCCNC(=O)C(CC(C)C)NC(=O)[C@]1(c2ccccc2)CC1CN1CC[C@@]2(C)c3cc(O)ccc3CC1C2C (stereo not given in full) | 238 nM | 3.57 µM | – | – | 15
23 | CCC(=N)NCCCNC(=O)C(CC(C)C)NC(=O)CNC(=O)[C@]1(c2ccccc2)CC1CN1CC[C@@]2(C)c3cc(O)ccc3CC1C2C (stereo not given in full) | 256 nM | 10.9 µM | 10.4 µM | 40.5 | 42.5
24 | CC[C@H](C)[C@H](NC(=O)[C@H](CCCN=C(N)N)NC(=O)[C@H](CCCN=C(N)N)NC(=O)CNC(=O)[C@]1(c2ccccc2)CC1CN1CC[C@@]2(C)c3cc(O)ccc3CC1C2C)C(=O)OC (stereo not given in full) (X1-GRRI-OMe) | – | – | – | – | 42.4
25 | CCCC(=N)NCCCCNC(=O)C(CC(C)C)NC(=O)[C@]1(c2ccccc2)CC1CN1CC[C@@]2(C)c3cc(O)ccc3CC1C2C (stereo not given in full) | 203 nM | 2.28 µM | – | – | 11.2
26 | CC(C)CC(NC(=O)[C@]1(c2ccccc2)CC1CN1CC[C@@]2(C)c3cc(O)ccc3CC1C2C)C(=O)NCCCCCN (stereo not given in full) | 276 nM | 3.25 µM | – | – | 11.8
27 | CC(C)CC(NC(=O)CNC(=O)[C@]1(c2ccccc2)CC1CN1CC[C@@]2(C)c3cc(O)ccc3CC1C2C)C(=O)NCCCCCCN=C(N)N (stereo not given in full) | – | – | – | 84.2 | 94.3
28 | CC(C)CC(NC(=O)CNC(=O)[C@]1(c2ccccc2)CC1CN1CC[C@@]2(C)c3cc(O)ccc3CC1C2C)C(=O)NCCCNC(=N)N (stereo not given in full) | 72.5 nM | 9.24 µM | 3.72 µM | – | –
29 | CCC(=N)NCCCNC(=O)C(CC(C)C)NC(=O)[C@]1(c2ccccc2)CC1CN1CC[C@@]2(C)c3cc(O)ccc3CC1C2C (stereo not given in full) | 254 nM | 4.98 µM | – | – | 19.6
30 | CC(C)CC(NC(=O)[C@]1(c2ccccc2)CC1CN1CC[C@@]2(C)c3cc(O)ccc3CC1C2C)C(=O)NCCCCN (stereo not given in full) | 382 nM | 3.4 µM | – | – | 8.9
31 | CC(C)CC(NC(=O)[C@]1(c2ccccc2)CC1CN1CC[C@@]2(C)c3cc(O)ccc3CC1C2C)C(=O)NCCCCN=C(N)N (stereo not given in full) | 250 nM | 2.95 µM | – | – | 11.8
32 | CC(C)CC(NC(=O)[C@]1(c2ccccc2)CC1CN1CC[C@@]2(C)c3cc(O)ccc3CC1C2C)C(=O)NCCCCCN=C(N)N (stereo not given in full) | – | – | – | – | 12.9
33 | CC(C)CC(NC(=O)[C@]1(c2ccccc2)CC1CN1CC[C@@]2(C)c3cc(O)ccc3CC1C2C)C(=O)NCCCCCNC(=N)N (stereo not given in full) | 216 nM | 2.79 µM | – | – | –
34 | CCCCC(=N)NCCCNC(=O)C(CC(C)C)NC(=O)[C@]1(c2ccccc2)CC1CN1CC[C@@]2(C)c3cc(O)ccc3CC1C2C (stereo not given in full) | 139 nM | 2.23 µM | – | – | 16
35 | CCCCC(=N)NCCCCNC(=O)C(CC(C)C)NC(=O)[C@]1(c2ccccc2)CC1CN1CC[C@@]2(C)c3cc(O)ccc3CC1C2C (stereo not given in full) | 116 nM | 2.13 µM | – | – | 18.3
